This passage reports activation results from PubChem BioAssay AID504383 (The Scripps Research Institute Molecular Screening Center, 2011).

Molecules are shown by their SMILES. Several values for one entry are separate records, joined by “and”; a condition that tells them apart may be missing. Equal values may be shown once. About 1,200 (48%) of roughly 2,500 compounds were called active.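 The calls were made as follows: active = mean activation above the low control average plus 3 SD, as set in the primary screen (cut at about 12% in these data); inactive = the rest.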 So high a share suggests a set chosen from earlier hits. This is one part of the list. Some structures have more than one record in an assay (separate samples or runs), and their calls can disagree.

This assay has as its target Troponin I, cardiac muscle (Homo sapiens) + Troponin T, cardiac muscle (Homo sapiens) + Troponin C, slow skeletal and cardiac muscles (Homo sapiens) (UniProt P19429+P45379+P63316). Description: calcium sensitizers of cardiac thin filaments – biochemical, IANBD-TnC fluorescence, triplicate, confirmation (AID 504383).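 Also: 0% = DMSO at 0.472 mM calcium and 100% = DMSO at 2.9 mM calcium.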 The following applies: IANBD-labeled cardiac RTF, Ca2+ sensitivity fluorescence; at 7.2 µM; stronger effect = higher value; scaled from EC20 to saturating calcium; tested at EC20 calcium, 0.472 mM. The gist of the method:
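Test system: labelled regulated thin filament protein complex. Dosing: single nominal compound dose of 7.2 µM. Benchmarks: EC20 and EC100 calcium wells. Read-out basis: fluorescence gain scaled between EC20 and EC100 calcium controls. Probe or stimulus: submaximal calcium at 0.472 mM (EC20). Technique: fluorescence. Times: 15 min compound exposure, 25 °C.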
On to `O=S(=O)(c1ccccc1Cl)N1CCC(Cc2ccccc2)CC1`, for which the activation was 10.4% (inactive).

On to `COC(=O)c1c(NC(=O)CN2CCN(c3cccc(Cl)c3)CC2)sc(C)c1C`, for which the activation was 13.4% (active).

On to `Fc1ccc(C2=CC(c3ccco3)n3ncnc3N2)cc1` (configuration not stated), for which the activation is 18.9% (active).

As to `c1ccc2[nH]c3cc4ncnc4cc3nc2c1`, the activation is 27.5% (active).

Turning to `O=C(Nc1ccccc1N1CCOCC1)C1CCN(S(=O)(=O)c2ccccc2F)CC1`, the activation was 3.08% (inactive).

Regarding `O=C(Nc1cnn(Cc2c(Cl)cccc2Cl)c1)C(c1ccccc1)c1ccccc1`, the activation was 4.3% (inactive).

As for `CN(CC(=O)Nc1ccccc1Cl)C(=O)c1cc(=O)[nH]c2ccccc12`, the activation was 49.3% (active).

Turning to `COCCn1c(C)cc(C(=O)COC(=O)c2ccc(Cl)c(S(N)(=O)=O)c2)c1C`, the activation was 13% (active).

For `Cc1cccc(N=Cc2[nH]c3ccc(Br)c(Cl)c3c2O)c1`, the activation was 4.45% (inactive).

Turning to `O=C(Cc1ccccc1)Nc1cccc(-c2nc3ncccc3o2)c1`, the activation was 15.3% (active).

In the case of `CCn1nnnc1SCC(=O)N1CCCc2ccccc21`, the activation was 10.8% (inactive).

For the compound `O=C(CSCc1c(F)cccc1Cl)Nc1ccccc1C(=O)N1CCOCC1`, the activation was 11.5% (inactive).

Turning to `CCNC(=O)COc1ccc(-c2ccccc2)cc1`, the activation is 4.33% (inactive).

Take `CCc1ccc(/C=C2\Oc3c(ccc(O)c3CN3CCN(C)CC3)C2=O)cc1`: the activation is 8.07% (inactive).

Turning to `Cc1cc(/C=C2\SC(=S)N(C)C2=O)c(C)n1-c1ccccc1O`, the activation is 33% (active).

As for `COc1cc(/C=C(\C#N)c2nc3ccccc3o2)ccc1O`, the activation is 3.75% (inactive).

Take `O=C(/C=C(O)/C=C/c1ccc(O)cc1)/C=C/c1ccc(O)cc1`: the activation was 10.7% (inactive).

For the compound `CCc1ccc2c(COC(=O)CNS(=O)(=O)c3ccc(NC(C)=O)cc3)cc(=O)oc2c1`, the activation was 34.8% (active).

Consider `Oc1[nH]c2ccccc2c1N=Nc1ccccc1`, for which the activation was 26.4% (active).

With `CCOc1ccc(Nc2nc(N)c([N+](=O)[O-])c(NCc3ccccc3)n2)cc1`, the activation was 7.49% (inactive).

Take `C=CCN1C(=O)/C(=C/c2ccc(O)c(OC)c2)S/C1=N/c1nccs1`: the activation is 5.76% (inactive).

For `COc1ccc(CNc2oc(COc3ccccc3)nc2C#N)cc1`, the activation is 62.4% (active).

On to `NC(=O)NC(=O)COC(=O)c1cccc(NS(=O)(=O)/C=C/c2ccccc2)c1`, for which the activation is 38.6% (active).

Consider `N#C/C(=C/c1ccc(N2CCCCC2)o1)C(=O)Nc1ccc(Cl)cc1`, for which the activation was 111% (active).

Consider `Cc1ccc(C)c(OCCN2C(=O)NC3(CCc4ccccc4C3)C2=O)c1` (configuration not stated), for which the activation is 2.13% (inactive).

With `O=C(CSC1CC(=O)N(c2ccc(C(=O)O)cc2)C1=O)Nc1ccc2ccccc2c1` (configuration not stated), the activation was 1.35% (inactive).

Consider `COc1cc(/C=C/C=C2/CC/C(=C/C=C/c3ccc(O)c(OC)c3)C2=O)ccc1O`, for which the activation is 19.4% (active).

`Cc1cc(=O)n2nc(N3CCCC3C(=O)Nc3ccc(C(C)C)cc3)sc2n1` (configuration not stated): the activation is 426% (active).

As for `Cc1oc(-c2cc3c(cc2Cl)OCO3)nc1CN1CCCC(C(=O)N2CCOCC2)C1` (configuration not stated), the activation is 447% (active).

In the case of `Cc1ccc(NC(=O)Cn2ccnc2)cc1C`, the activation is 6.24% (inactive).

As to `O=C(O)C1CCC(CNCc2ccccc2Cl)CC1` (configuration not stated), the activation was 10.5% (inactive).

Regarding `O=C(NC(NC(=S)Nc1ccccc1C(=O)O)C(Cl)(Cl)Cl)c1ccco1` (configuration not stated), the activation is 5.56% (inactive).

Consider `COc1ccc(N/C=C2\C(=O)CCc3c2oc2cc(Cl)c(O)c(Cl)c32)cc1`, for which the activation was 47.7% (active).

In the case of `CCNc1cccc2c1C(=O)N(C)C2=O`, the activation was 1.44% (inactive).

In the case of `CCCCN1C(=O)/C(=C/C=C2/CC(C)(C)CN2C)SC1=S`, the activation is 2.58% (inactive).

Turning to `CC(=O)n1c(C=Nc2ccc(Cl)cc2)c(O)c2ccccc21`, the activation is 10.7% (inactive).

As for `CN(C)CCN(C)Cc1c2ccccc2c(CN(C)CCN(C)C)c2ccccc12`, the activation is 27.7% (active).

In the case of `CCOC(=O)/C(C#N)=N\Nc1cc(Cl)ccc1OC`, the activation was 6.36% (inactive).

On to `Cc1ccc(C)c(C2=NNC(=O)CC2)c1`, for which the activation is 2.35% (inactive).

Turning to `O/C(=C\c1nc2ccccc2[nH]1)c1cccs1`, the activation is 2.34% (inactive).

On to `CC(=O)/C(C=Nc1noc(C)c1Br)=C(\C)O`, for which the activation was 50.2% (active).

For the compound `CCN1C(=S)SC(=O)C1=C1C=C(C)N(Cc2ccco2)C(C)=C1`, the activation is 8.86% (inactive).

For the compound `CCN1/C(=C\C=C(C(C)=O)C(C)=O)Sc2ccccc21`, the activation was 9.03% (inactive).

For the compound `N#Cc1ccc(S(=O)(=O)NC2CCN(Cc3ccccc3)CC2)cc1`, the activation was 9.61% (inactive).

As for `C=CCN1C=CC(=CC=C(C#N)C#N)C=C1`, the activation was 668% (active).

As to `CCc1ccc(NC(=O)C2CCN(S(=O)(=O)c3ccc4[nH]c(=O)ccc4c3)CC2)cc1`, the activation was 12.1% (active).

For `Cc1onc(-c2ccccc2Cl)c1C(=O)N(Cc1ccc(N(C)C)cc1)C(C)C`, the activation was 12% (active).

Turning to `O=[N+]([O-])c1ccc(NN=Cc2cccc3ccccc23)nc1`, the activation was 31.4% (active).

`O=c1cc2c(c(-c3ccccc3)n1Cc1ccccc1)[C@H](CCO)NC2`: the activation was 16.1% (active).

In the case of `Cc1cc(C)cc(C(=O)NC(CC(N)=O)c2ccc(N3CCCCCC3)c([N+](=O)[O-])c2)c1` (configuration not stated), the activation was 3.03% (inactive).

On to `N#C/C(=C/c1ccc(N2CCOCC2)o1)c1nc2ccccc2[nH]1`, for which the activation is 11.4% (inactive).

As for `CN1CC=C2C(C#N)=C(N)C(C#N)(C#N)[C@H](c3cccc(Cl)c3)C2C1` (some centres not stated), the activation is 24.5% (active).

For the compound `CN(N=Nc1ccc([N+](=O)[O-])cc1)c1ccccc1`, the activation was 36.2% (active).

`COc1cc(/C=C/c2sc3ccccc3[n+]2CCCS(=O)(=O)[O-])ccc1O`: the activation is 7.82% (inactive).

Regarding `C[n+]1c2cc(N)ccc2cc2ccc(N)cc21`, the activation is 6.45% (inactive) and 14.5% (active).

`CS(=O)(=O)c1ccc(C(=O)OCC(=O)Nc2cccnc2Cl)cc1[N+](=O)[O-]`: the activation is 13.1% (active).

As for `O=C(O)c1ccccc1-c1ccc(/C=C/c2cc(C(F)(F)F)[nH]c(=O)n2)o1`, the activation is 8.85% (inactive).

With `CCCOc1ccc(-c2nn(-c3ccccc3)cc2/C=C2\SC(N)=NC2=O)cc1`, the activation was -0.61% (inactive).

On to `CN(C)c1ccc(/C=C2\CCC/C(=C\c3ccccc3)C2=O)cc1`, for which the activation is 0.5% (inactive).

Regarding `C=CCn1c(C)cc(-c2csc(N)n2)c1C`, the activation was 9.08% (inactive).

Take `COc1ccc(C(=O)Cn2cnc3ccccc3c2=O)cc1OC`: the activation was 6.44% (inactive).

As for `N#Cc1ccc(S(=O)(=O)NC2CCCCNC2=O)cc1` (configuration not stated), the activation is 93.6% (active).

As for `COc1ccccc1N1CCN(C(=O)c2cn(-c3ccccc3)nc2-c2cccnc2)CC1`, the activation is 10% (inactive).

For the compound `S=C1NC2=C(CCCC2=C2SCCCS2)C(c2ccccc2)N1` (configuration not stated), the activation is 23.6% (active).

In the case of `Cc1ccccc1-n1c(SCc2c(C)noc2C)nnc1-c1cccnc1`, the activation was 13.8% (active).

As for `COc1ccccc1/C=C/CN1CCC(CO)(Cc2ccccc2)CC1`, the activation was 11.1% (inactive).

In the case of `CCC(CC)NC(=O)Nc1ccccc1C`, the activation is 7.62% (inactive).

Consider `Cc1ccccc1NS(=O)(=O)c1ccc(OCC(=O)N2CCCCC2)cc1`, for which the activation is 6.33% (inactive).

`Cn1cc(/C=C2\SC(=S)N(NC(=O)c3cccc(Cl)c3)C2=O)c2ccccc21`: the activation was 52.1% (active).

On to `CCN1/C(=C\c2ccc3ccccc3[n+]2CC)Sc2cc(C)ccc21`, for which the activation was 57.9% (active).

With `CCn1c(CNc2ccc(C(=O)O)cc2)nc2ccccc21`, the activation was -2.9% (inactive).

For the compound `Oc1ccc2ccccc2c1C=NCc1cn2ccsc2n1`, the activation is 3.76% (inactive).

For the compound `CCCCCCn1c(=O)[nH]c2nc3cc(N)c(C)cc3nc2c1=O`, the activation was 158% (active).

On to `O=C(Oc1ccc2ccc(=O)oc2c1)c1cccs1`, for which the activation is 1.63% (inactive).

Consider `COc1cc(OC)c(C2N(c3ccc(Cl)c(Cl)c3)C(=O)C3CCCN32)cc1OC` (configuration not stated), for which the activation is -2.98% (inactive).

As for `CC(C)n1cnc2c(NCc3ccccc3)cc(N[C@H](C)CO)cc21`, the activation is -7.72% (inactive).

As to `O=S(=O)(O)c1nc2ccccc2n1Cc1ccccc1`, the activation is 51.8% (active).

Regarding `CC(=O)[C@H]1[C@H](C#N)C[C@H]2[C@@H]3CC=C4C[C@@H](O)CC[C@]4(C)[C@H]3CC[C@@]21C`, the activation was 45.3% (active).

With `Cc1ccccc1N1C(=O)c2cccc3c(N(C)CCO)ccc(c23)C1=O`, the activation is 11.1% (inactive).

In the case of `Cc1ccc(-n2nnnc2C(=Cc2ccc(N(C)C)cc2)c2nnnn2-c2ccc(C)cc2)cc1`, the activation was 14.4% (active).

Turning to `CCOC(=O)c1c(NC(=S)N2CCN(C)CC2)sc2c1CCN(C(=O)OCC)C2`, the activation was 7.96% (inactive).

Take `COCc1cc(C)n(CC(=O)Nc2ccccc2C(=O)OC)c(=O)c1C#N`: the activation is 23.2% (active).

As to `COc1ccc(C2(CNC(C)=O)CCCC2)cc1OC`, the activation is 3.15% (inactive).

With `Cn1cnnc1Sc1nc2ccccc2nc1NS(=O)(=O)c1ccccc1`, the activation is 26.2% (active).

As for `Cc1cc(=O)oc2cc(OCC(=O)OCC(=O)NC(C)C)ccc12`, the activation is 14.7% (active).

Take `Cc1cc(C)n(-c2ccc(C(=O)O)cc2)n1`: the activation was 16.2% (active).

Take `CCOC(=O)c1cccc(NC(=O)CSc2nc(N)cc(N)n2)c1`: the activation was 2.77% (inactive).

For the compound `CCN(CC)c1ccc(NC(=S)Nc2ccc(F)cc2)cc1`, the activation is 5.29% (inactive).

For the compound `COc1cc(/C=C/C(=O)/C=C(O)/C=C/c2ccc(O)c(OC)c2)ccc1O`, the activation was 287% (active).

Turning to `COC(=O)[C@@H]1C[C@@]2(O)[C@H](O)[C@H](O)[C@H](O)C[C@H]2N1C/C=C/c1ccccc1`, the activation is 6.57% (inactive).

`C=CCN1C(=O)/C(=C\C=C2\N(C)c3ccccc3C2(C)C)SC1=S`: the activation is 3.44% (inactive).

In the case of `CCCN1C(=O)/C(=C/c2ccc(N3CCCC3)c(C)c2)NC1=S`, the activation is 8.1% (inactive).

For the compound `N#Cc1c(NC(=O)C2CC=CCC2C(=O)O)sc2c1CCCCCC2` (configuration not stated), the activation was 6.81% (inactive).

On to `CCCC1OC23CCCCC2C(C#N)(C#N)C1(C#N)C(=N)O3` (configuration not stated), for which the activation was 179% (active).

For `CC1(C(=O)Nc2nnc(SCc3ccccc3)s2)Cc2ccccc2C(=O)O1` (configuration not stated), the activation was 22.1% (active).

In the case of `Cn1c(CCNC(=O)c2ccco2)nc2ccccc21`, the activation was 919% (active).

On to `COc1ccc(NC(=O)Nc2cccnc2)c(OC)c1`, for which the activation was 5.8% (inactive).
